# How the values were obtained:
# [1] = Selectivity ratio of EC50 for human alpha1B adrenergic receptor expressed in CHOK1 cells co-expressing aequorin assessed as inhibition of agonist induced calcium mobilization to EC50 for alpha1A adrenergic receptor (unknown origin) assessed as inhibition of agonist induced effect; format: cell-based; details: cho-k1
# [2] = target: T1, Adrenergic receptor alpha-1 (Rattus norvegicus, UniProt P15823+P23944+P43140); assay: Displacement of [3H]-Prazosin from alpha1 adrenergic receptor in rat brain cerebral cortex membranes by liquid scintillation counting analysis; format: cell membranes, Membrane
# T1 sequence (P15823 whole entry): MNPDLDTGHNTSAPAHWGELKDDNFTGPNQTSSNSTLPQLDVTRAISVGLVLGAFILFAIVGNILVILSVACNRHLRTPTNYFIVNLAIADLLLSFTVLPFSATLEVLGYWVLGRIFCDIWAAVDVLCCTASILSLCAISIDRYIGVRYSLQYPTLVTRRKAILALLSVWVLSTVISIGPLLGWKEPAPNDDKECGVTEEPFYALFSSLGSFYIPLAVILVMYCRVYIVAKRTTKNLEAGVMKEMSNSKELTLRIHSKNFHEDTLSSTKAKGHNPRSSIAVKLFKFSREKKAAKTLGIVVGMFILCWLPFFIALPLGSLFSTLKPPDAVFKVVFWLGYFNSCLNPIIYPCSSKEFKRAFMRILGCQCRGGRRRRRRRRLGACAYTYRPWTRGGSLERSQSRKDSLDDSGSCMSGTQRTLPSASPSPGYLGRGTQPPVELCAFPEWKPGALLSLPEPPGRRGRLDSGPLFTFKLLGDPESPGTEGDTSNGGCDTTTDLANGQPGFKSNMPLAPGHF
# T1 sequence (P23944 whole entry): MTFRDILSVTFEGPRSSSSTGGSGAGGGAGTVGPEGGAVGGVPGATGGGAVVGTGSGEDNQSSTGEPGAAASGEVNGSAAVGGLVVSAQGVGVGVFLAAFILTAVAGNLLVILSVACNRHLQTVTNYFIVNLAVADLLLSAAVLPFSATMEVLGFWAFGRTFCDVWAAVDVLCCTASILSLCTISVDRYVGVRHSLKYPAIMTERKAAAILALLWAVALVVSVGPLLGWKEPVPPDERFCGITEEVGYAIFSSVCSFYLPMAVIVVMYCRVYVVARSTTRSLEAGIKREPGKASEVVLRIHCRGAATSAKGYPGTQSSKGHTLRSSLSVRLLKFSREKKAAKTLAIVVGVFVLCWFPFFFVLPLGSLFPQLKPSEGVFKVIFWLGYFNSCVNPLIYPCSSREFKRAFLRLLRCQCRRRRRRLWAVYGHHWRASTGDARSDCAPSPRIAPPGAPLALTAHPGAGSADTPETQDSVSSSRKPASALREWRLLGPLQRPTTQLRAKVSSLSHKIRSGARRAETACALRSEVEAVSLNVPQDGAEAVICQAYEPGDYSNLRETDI
# T1 sequence (P43140 whole entry): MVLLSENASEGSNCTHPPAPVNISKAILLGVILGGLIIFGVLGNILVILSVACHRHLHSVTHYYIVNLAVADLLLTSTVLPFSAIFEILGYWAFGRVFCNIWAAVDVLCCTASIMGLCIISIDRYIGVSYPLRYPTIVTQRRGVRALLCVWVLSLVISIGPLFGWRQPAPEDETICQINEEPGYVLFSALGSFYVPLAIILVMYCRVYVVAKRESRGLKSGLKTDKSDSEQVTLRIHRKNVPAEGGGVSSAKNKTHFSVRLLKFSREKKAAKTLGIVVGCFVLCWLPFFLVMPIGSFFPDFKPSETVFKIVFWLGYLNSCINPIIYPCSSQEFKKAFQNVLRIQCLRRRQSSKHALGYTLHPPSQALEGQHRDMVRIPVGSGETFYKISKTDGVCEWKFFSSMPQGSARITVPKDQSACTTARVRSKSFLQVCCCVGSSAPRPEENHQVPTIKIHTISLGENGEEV
# Method in brief: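 Rat cerebral cortex homogenized in ice-cold 50 mM Tris–HCl (pH 7.6), spun at 20,000 g for 20 min (0–4 °C), resuspended and spun again. Membranes incubated with 0.2 nM [3H]-prazosin (α1) or 2 nM [3H]-clonidine (α2) and seven to eight compound concentrations (10^-11 to 10^-4 M). Non-specific binding defined with 10 µM phentolamine (prazosin) or 10 µM clonidine (clonidine). Ended by GF/C filtration, counted by liquid scintillation. Run in duplicate; Ki from two independent experiments.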
SMILES,Ratio EC50 [1],Ki [2] [µM]
COc1ccccc1OCCN1CCC(CNS(=O)(=O)c2cc(Cl)ccc2F)CC1,0.08,0.056
COc1ccc(S(=O)(=O)NCC2CCN(CCOc3ccccc3OC)CC2)cc1OC,3.73,0.081
CC(C)Oc1ccccc1OCCN1CCC(CNS(=O)(=O)c2cccc(Cl)c2F)CC1,3.8,0.071
COc1ccc(S(=O)(=O)NC2CCN(CCOc3ccccc3OC)CC2)cc1OC,2.4,0.099
CC(C)Oc1ccccc1OCCN1CCC(CNS(=O)(=O)c2cccc3cccnc23)CC1,3.07,0.095
COc1ccccc1OCCN1CCC(CNS(=O)(=O)c2cccc(Cl)c2F)CC1,0.17,0.048
COc1ccccc1OCCN1CCC(CNS(=O)(=O)c2cncc3ccccc23)CC1,3.68,0.09
COc1ccccc1OCCN1CCC(NS(=O)(=O)c2cncc3ccccc23)CC1,6.1,0.052
COc1ccccc1OCCN1CCC(CNS(=O)(=O)c2cccc(Cl)c2)CC1,0.13,0.046

# — ChEMBL document CHEMBL3861996, “Arylsulfonamide derivatives of (aryloxy)ethyl pyrrolidines and piperidines as α1-adrenergic receptor antagonist with uro-selective activity” (Bioorg Med Chem, 2016)
